Source: ChEMBL document CHEMBL4190207, “Lignans from the Roots of Taxus wallichiana and Their α-Glucosidase Inhibitory Activities” (J Nat Prod, 2017)

Assay: Inhibition of Saccharomyces cerevisiae alpha-glucosidase using p-nitrophenyl-alpha-D-glucopyranoside as substrate after 30 mins
How it was run: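 Reaction started by adding 3 mM p-nitrophenyl-α-D-glucopyranoside and 0.2 U/mL α-glucosidase (both stock concentrations) in 0.01 M phosphate buffer, pH 7.0, to the sample solution. Incubated at 37 °C for 30 min, then stopped with 0.1 M Na2CO3. Activity read as absorbance at 401 nm. IC50 is the concentration giving 50% inhibition of enzyme activity. Acarbose was the positive control.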

SMILES	IC50 [µM]
COc1cc(C[C@H]2C(=O)OC[C@@H]2C(=O)c2ccc(O)c(OC)c2)ccc1O	79.1
COc1cc(C[C@H]2[C@@H](OC)OC[C@@H]2[C@H](OC)c2ccc(O)c(OC)c2)ccc1O	133
C[C@H]1O[C@H](O[C@H]2[C@H](O)[C@@H](O)[C@@H](O[C@H]3[C@H](O)[C@@H](O)C(O)O[C@@H]3CO)O[C@@H]2CO)[C@H](O)[C@@H](O)[C@@H]1N[C@H]1C=C(CO)[C@@H](O)[C@H](O)[C@H]1O (stereo partly specified) [ACARBOSE]	215
COc1cc([C@H]2c3cc(O)c(OC)cc3C[C@H]3C(=O)OC[C@H]23)ccc1O [ALPHA-CONIDENDRIN]	194
COc1cc(C[C@H]2COC(=O)[C@@H]2Cc2ccc(O)c(OC)c2)ccc1O [MATAIRESINOL]	175

The next lines start with the values.

IC50 [µM]	SMILES
135	COc1cc2c(cc1O)C1c3cc(O)c(O)cc3C(=O)C(C2)C1CO (stereo unspecified)
35.3	COc1cc([C@H]2c3cc(O)c(OC)cc3C[C@H]3[C@H](OC)OC[C@H]23)ccc1O
38.8	COc1cc([C@H]2c3cc(O)c(OC)cc3C[C@H]3[C@@H](OC)OC[C@H]23)ccc1O
52.2	COc1cc2c(cc1O)C1c3cc(OC)c(O)cc3C(=O)C(C2)C1CO (stereo unspecified)
170	COc1cc([C@@H](OC)[C@@H]2CO[C@H](c3ccc(O)c(OC)c3)[C@@H]2CO)ccc1O (relative stereo)
42.9	COc1cc([C@H]2OC[C@@H]([C@@H](OC)c3ccc(O)c(OC)c3)[C@H]2CO)ccc1O (relative stereo)
